The record followed here is ChEMBL document CHEMBL4371041, “Synthesis and evaluation of thieno[3,2-d]pyrimidine derivatives as novel FMS inhibitors” (Bioorg Med Chem Lett, 2019).

Data set [1] can be described thus: Half life in CD-1 mouse at 3 mg/kg, iv. The class given is ADME, organism-based. As to conditions: in vivo.
Data set [2] in a line: Half life in CD-1 mouse at 10 mg/kg, po. The class given is ADME, organism-based. As to conditions: in vivo.
Data set [3] in a line: Cmax in CD-1 mouse at 3 mg/kg, iv. It is filed as ADME, organism-based. Also noted: dose 3 mg/kg, route intravenous. As to conditions: in vivo.
The nature of data set [4]: Cmax in CD-1 mouse at 10 mg/kg, po. The class given is ADME, organism-based. On the set-up: dose 10 mg/kg, route oral. To be noted: in vivo.
Data set [5] is described as follows: Tmax in CD-1 mouse at 10 mg/kg, po. It is filed as ADME, organism-based. As to conditions: in vivo.
A short description of data set [6]: Volume of distribution in CD-1 mouse at 3 mg/kg, iv. The class given is ADME, organism-based. To be noted: in vivo.
A short description of data set [7]: AUC (0 to 7 hrs) in CD-1 mouse at 10 mg/kg, po. The class given is ADME, organism-based. Also noted: time < 7 hr, dose 10 mg/kg, route oral. To be noted: in vivo.
In data set [8] the test system is NFS-60. Nature of the data set: Growth inhibition of mouse NFS60 cells after 72 hrs by CellTiter96 AQueous one solution cell proliferation assay. It is filed as functional. As to conditions: NFS-60, 72 h.
Data set [9] can be described thus: Clearance in CD-1 mouse at 3 mg/kg, iv. It is filed as ADME, organism-based. To be noted: in vivo.
A short description of data set [10]: Oral bioavailability in CD-1 mouse at 10 mg/kg. The class given is ADME, organism-based. As to conditions: in vivo.
Data set [11] is described as follows: AUC (0 to 7 hrs) in CD-1 mouse at 3 mg/kg, iv. The class given is ADME, organism-based. Also noted: dose 3 mg/kg, time < 7 hr, route intravenous. As to conditions: in vivo.
The target in data set [12] is Cytochrome P450 1A2 (Homo sapiens, UniProt P05177). The experiment in a line: Inhibition of CYP1A2 in human liver microsomes by LC-MS/MS analysis. The class given is ADME. In a few lines: (§1)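 Reversible CYP inhibition measured in human liver microsomes; metabolite formation quantified by LC/MS/MS.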
Cytochrome P450 1A2, sequence (P05177 whole entry): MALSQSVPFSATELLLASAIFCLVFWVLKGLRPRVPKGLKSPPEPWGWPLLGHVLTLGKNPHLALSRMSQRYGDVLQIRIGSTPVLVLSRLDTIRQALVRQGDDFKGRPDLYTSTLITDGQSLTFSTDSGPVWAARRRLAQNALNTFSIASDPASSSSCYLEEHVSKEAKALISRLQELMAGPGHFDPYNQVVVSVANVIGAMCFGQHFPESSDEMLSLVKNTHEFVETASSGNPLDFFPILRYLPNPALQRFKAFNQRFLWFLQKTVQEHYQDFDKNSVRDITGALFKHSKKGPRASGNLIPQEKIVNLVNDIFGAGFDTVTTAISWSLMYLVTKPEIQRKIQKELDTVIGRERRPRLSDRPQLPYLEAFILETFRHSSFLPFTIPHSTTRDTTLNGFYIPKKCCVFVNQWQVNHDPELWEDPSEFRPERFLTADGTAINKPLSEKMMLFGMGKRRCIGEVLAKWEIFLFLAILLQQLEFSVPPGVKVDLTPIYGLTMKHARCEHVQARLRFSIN
On the technique in general: Liver microsomes are a subcellular fraction often used to study metabolism.

For data set [13], the target named is Cytochrome P450 2C9 (Homo sapiens, UniProt P11712). Nature of the data set: Inhibition of CYP2C9 in human liver microsomes by LC-MS/MS analysis. The class given is ADME. In a few lines:
as §1

In data set [14] the target is Cytochrome P450 2C19 (Homo sapiens, UniProt P33261). The experiment in a line: Inhibition of CYP2C19 in human liver microsomes by LC-MS/MS analysis. It is filed as ADME. In a few lines: as §1
Cytochrome P450 2C19, sequence (P33261 whole entry): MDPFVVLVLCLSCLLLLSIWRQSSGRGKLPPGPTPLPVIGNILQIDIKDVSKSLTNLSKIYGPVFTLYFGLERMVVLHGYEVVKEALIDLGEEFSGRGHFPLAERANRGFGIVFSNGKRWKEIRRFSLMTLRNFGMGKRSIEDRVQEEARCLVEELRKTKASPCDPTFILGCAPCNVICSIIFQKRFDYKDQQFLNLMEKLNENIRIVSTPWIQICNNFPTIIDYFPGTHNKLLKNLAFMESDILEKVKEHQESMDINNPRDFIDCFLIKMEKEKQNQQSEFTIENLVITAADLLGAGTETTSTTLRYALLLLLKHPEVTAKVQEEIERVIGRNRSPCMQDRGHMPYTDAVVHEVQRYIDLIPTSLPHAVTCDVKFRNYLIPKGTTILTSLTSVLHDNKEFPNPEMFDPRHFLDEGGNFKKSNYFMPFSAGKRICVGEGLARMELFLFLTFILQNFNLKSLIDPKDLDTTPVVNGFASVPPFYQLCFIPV
The target of data set [15] is Cytochrome P450 3A4 (Homo sapiens, UniProt P08684). The experiment in a line: Inhibition of CYP3A4 in human liver microsomes by LC-MS/MS analysis. It is filed as ADME. In a few lines:
as §1

Data set [16] concerns the target Cytochrome P450 2D6 (Homo sapiens, UniProt P10635). Nature of the data set: Inhibition of CYP2D6 in human liver microsomes by LC-MS/MS analysis. The class given is ADME. In a few lines: as §1
Data set [17] in a line: Stability in human hepatocytes assessed as parent compound remaining measured after 60 mins. As to conditions: read-out: Stability. It is filed as ADME, cell-based, Hepatocyte.

Cytochrome P450 3A4, sequence (P08684 whole entry): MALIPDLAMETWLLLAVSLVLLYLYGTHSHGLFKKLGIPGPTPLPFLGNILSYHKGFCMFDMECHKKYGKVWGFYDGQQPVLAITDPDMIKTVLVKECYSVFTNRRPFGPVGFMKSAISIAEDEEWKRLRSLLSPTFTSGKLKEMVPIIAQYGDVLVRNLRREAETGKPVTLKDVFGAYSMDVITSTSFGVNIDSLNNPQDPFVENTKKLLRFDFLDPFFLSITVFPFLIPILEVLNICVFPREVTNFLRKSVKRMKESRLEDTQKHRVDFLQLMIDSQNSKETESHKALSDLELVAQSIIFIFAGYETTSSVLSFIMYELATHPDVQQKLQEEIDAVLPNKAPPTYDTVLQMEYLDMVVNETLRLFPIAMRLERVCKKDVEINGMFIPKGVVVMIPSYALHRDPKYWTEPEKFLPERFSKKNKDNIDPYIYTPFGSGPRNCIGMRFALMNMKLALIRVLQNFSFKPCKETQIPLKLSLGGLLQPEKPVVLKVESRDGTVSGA
Cytochrome P450 2C9, sequence (P11712 whole entry): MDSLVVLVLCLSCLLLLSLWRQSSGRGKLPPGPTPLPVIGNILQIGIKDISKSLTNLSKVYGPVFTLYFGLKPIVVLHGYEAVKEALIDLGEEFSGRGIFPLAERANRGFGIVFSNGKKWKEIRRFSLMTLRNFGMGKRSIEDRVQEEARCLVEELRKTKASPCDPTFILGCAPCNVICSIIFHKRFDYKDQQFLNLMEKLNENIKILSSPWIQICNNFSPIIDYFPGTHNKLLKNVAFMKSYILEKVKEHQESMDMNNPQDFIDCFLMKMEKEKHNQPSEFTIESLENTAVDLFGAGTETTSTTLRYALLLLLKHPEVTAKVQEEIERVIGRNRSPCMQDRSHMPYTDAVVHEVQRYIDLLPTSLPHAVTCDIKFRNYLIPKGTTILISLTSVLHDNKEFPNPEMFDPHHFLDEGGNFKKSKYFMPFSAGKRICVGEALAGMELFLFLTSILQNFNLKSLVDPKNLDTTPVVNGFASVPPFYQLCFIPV
Cytochrome P450 2D6, sequence (P10635 whole entry): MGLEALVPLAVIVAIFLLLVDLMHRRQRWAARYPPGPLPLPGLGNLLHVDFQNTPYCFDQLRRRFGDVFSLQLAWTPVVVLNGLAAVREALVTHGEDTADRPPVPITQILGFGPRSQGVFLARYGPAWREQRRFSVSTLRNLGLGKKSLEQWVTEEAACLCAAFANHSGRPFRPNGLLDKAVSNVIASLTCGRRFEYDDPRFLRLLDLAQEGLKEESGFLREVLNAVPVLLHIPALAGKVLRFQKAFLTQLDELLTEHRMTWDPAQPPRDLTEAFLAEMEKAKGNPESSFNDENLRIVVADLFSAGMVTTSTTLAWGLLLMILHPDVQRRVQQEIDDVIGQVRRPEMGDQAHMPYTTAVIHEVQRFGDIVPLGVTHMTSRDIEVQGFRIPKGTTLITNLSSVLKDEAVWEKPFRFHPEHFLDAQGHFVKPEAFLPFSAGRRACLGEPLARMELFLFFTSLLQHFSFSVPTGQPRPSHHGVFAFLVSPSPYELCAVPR

What is called half-life is how long it takes for the measured level to halve. A lower half-life goes with fast loss. One may read the Cmax as the peak of the concentration-time curve. As a reminder, the Tmax is the time at which the peak concentration occurs. As a reminder, the Vd is a proportionality between amount in the body and measured concentration, not a real space. Broadly, the AUC(0-t) is exposure summed from dosing to a finite time, without extrapolation to infinity. As usually defined, the GI50 is the concentration that inhibits growth by half. High values mean lower sensitivity of the cells, low ones greater sensitivity of the cells. Usually clearance stands for a measure of how efficiently the substance is removed, as volume per time. Read a low clearance as inefficient removal. By bioavailability is commonly meant the share of a dose that reaches the circulation, judged against a reference dose that is usually intravenous. `Cc1cccc(Cn2nc(Br)c3c(NC(=O)c4csc5c(N)ncnc45)cccc32)n1`: the half-life is 2.6 h in [1] and 3.9 h in data set [2]. For the same molecule, the results for the maximum concentration (Cmax) in [3] and in data set [4] were 2400 ng/mL and 1620 ng/mL, respectively. The Tmax in [5] stood at 1 h. Also, the Vd in data set [6] turned out to be 1.4 L/kg. The area under the curve AUC(0-t) at 7 h in data set [7] came to 6060 ng·h/mL; in data set [11], 5760 ng·h/mL. Moreover, the GI50 in [8] lay in the range of 27.5 to 28 nM. For the same molecule, the clearance in data set [9] is 6.67 mL/min/kg. This molecule also registered a bioavailability in data set [10] of 37%.
On to `CCc1nn(Cc2cccc(C)n2)c2cccc(NC(=O)c3csc4c(N)ncnc34)c12`, for which, in [8], the GI50 was over 10000 nM.
Still for that read-out and setting: as for `Nc1ncnc2c(C(=O)Nc3cccc4c3c(Br)nn4Cc3cccc(F)n3)csc12`, the figure is 233 nM; as for `CCn1nc(Cn2nc(Br)c3c(NC(=O)c4csc5c(N)ncnc45)cccc32)cc1C(C)C`, 62 nM.
On the same count and under the same terms, as for `COc1cccc(Cn2nc(Br)c3c(NC(=O)c4csc5c(N)ncnc45)cccc32)n1`, the figure is 34 nM.
Same read-out and setting: as for `Nc1ncnc2c(C(=O)Nc3cccc4c3c(Br)nn4Cc3ccncc3)csc12`, the figure is 135 nM.
In [8], `Nc1ncnc2c(C(=O)Nc3cccc4c3c(Br)nn4Cc3ccccc3)csc12` showed a GI50 of 1000 nM.
Still for that read-out and setting: next, `C#CCn1nc(Br)c2c(NC(=O)c3csc4c(N)ncnc34)cccc21`: over 10000 nM; `Nc1ncnc2c(C(=O)Nc3cccc4c3c(Br)nn4Cc3ccccn3)csc12`: 2500 nM.
On the same count and under the same terms, next, `C=Cc1nn(Cc2cccc(C)n2)c2cccc(NC(=O)c3csc4c(N)ncnc34)c12`: 4460 nM.
In general, IC50 refers to the point on the concentration scale where inhibition reaches its midpoint. A lower IC50 goes with greater potency in that assay. Take `Nc1ncnc2c(C(=O)Nc3cccc4c3c(Br)nn4Cc3cccnc3)csc12`: the IC50 is under 250 nM in data set [12]; 1380 nM in [13]; 2020 nM in data set [14]; 310 nM in data set [15]; over 20000 nM in [16]. The molecule also registered a GI50 in [8] of 77 nM.
`Nc1ncnc2c(C(=O)Nc3cccc4c3c(Br)nn4Cc3cccc(Br)n3)csc12` had a concentration for 50% growth inhibition (GI50) in data set [8] of 243 nM. In other words, the sub-micromolar range.
The same measure, in the same setting: as for `COc1ccc(COc2ccc(Cc3cnc(N)nc3N)cc2OC)cc1` [GW632580X], the figure is 94 nM.
Turning to `Cc1cccc(Cn2nc(Cl)c3c(NC(=O)c4csc5c(N)ncnc45)cccc32)n1`, the remaining at 1 h in [17] is 66%. Growth in [8] was halved (GI50) at 8 nM.
Consider `Cc1cccc(Cn2nc(I)c3c(NC(=O)c4csc5c(N)ncnc45)cccc32)n1`, for which the GI50 in data set [8] turned out to be 30 nM.
On the same count and under the same terms, as for `Nc1ncnc2c(C(=O)Nc3cccc4c3c(Br)nn4CC3CCCCC3)csc12`, the figure is 254 nM.
On the same count and under the same terms, next, `COc1ccc(Cn2nc(Br)c3c(NC(=O)c4csc5c(N)ncnc45)cccc32)cc1`: 2390 nM.
